Measurements from ChEMBL document CHEMBL1138488, “Synthesis and biological evaluation of 3,3-difluoropyridine-2,4(1H,3H)-dione and 3-deaza-3-fluorouracil base and nucleoside derivatives” (J Med Chem, 2009).
The source made the active and inactive calls. The rule behind the calls is not given here.

Legend:
Human respirovirus 3 = assay: Antiviral activity against Parainfluenza virus type 3 infected in african green monkey Vero cells assessed as inhibition of virus-induced cytopathic effect at <=100 uM; assay type: functional, organism-based
Method in brief: (§1)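 Confluent cell monolayers were inoculated with 100 CCID₅₀ of virus, and virus was adsorbed for 1 h. Residual virus was then removed and cells were incubated with serial compound concentrations ([…], ... µM). Cytopathicity was scored once it reached completion in untreated virus-infected control cultures.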

[1] = system: Mammalian orthoreovirus 3; assay: Antiviral activity against Reovirus 3 infected in african green monkey Vero cells assessed as inhibition of virus-induced cytopathic effect at <=100 uM; assay type: functional, organism-based
Sindbis virus = assay: Antiviral activity against Sindbis virus infected in african green monkey Vero cells assessed as inhibition of virus-induced cytopathic effect at <=100 uM; assay type: functional, organism-based; method in brief: as §1
Punta Toro virus = assay: Antiviral activity against Punta Toro virus infected in african green monkey Vero cells assessed as inhibition of virus-induced cytopathic effect at <=100 uM; assay type: functional, organism-based; method in brief: as §1
Human betaherpesvirus 5 [2] = assay: Antiviral activity against HCMV AD169 infected in HEL cells assessed as inhibition of virus-induced cytopathic effect at <=100 uM; assay type: functional, organism-based; method in brief: as §1
Human betaherpesvirus 5 [3] = assay: Antiviral activity against HCMV Davis infected in HEL cells assessed as inhibition of virus-induced cytopathic effect at <=100 uM; assay type: functional, organism-based; method in brief: as §1
Human alphaherpesvirus 3 [4] = assay: Antiviral activity against thymidine kinase expressing Varicella zoster virus Oka infected in human HEL cells assessed as inhibition of virus-induced cytopathic effect at <=100 uM; assay type: functional, organism-based; method in brief: as §1
Human alphaherpesvirus 3 [5] = assay: Antiviral activity against thymidine kinase deficient Varicella zoster virus 07/1 infected in human HEL cells assessed as inhibition of virus-induced cytopathic effect at <=100 uM; assay type: functional, organism-based; method in brief: as §1
[6] = system: Human immunodeficiency virus 1; assay: Antiviral activity against HIV1 3B replication in human CEM cells assessed as virus-induced giant cell formation at <=100 uM after 4 days; assay type: functional, organism-based; settings: CCRF-CEM
Method in brief: (§2)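 CEM cells (~3 × 10⁵ cells/cm³) were infected with 100 CCID₅₀/mL of HIV-1(III_B) or HIV-2(ROD) and seeded into wells containing compound dilutions. After 4 days at 37 °C, virus-induced giant cell formation was examined microscopically.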

[7] = system: Human immunodeficiency virus 2; assay: Antiviral activity against HIV2 ROD replication in human CEM cells assessed as virus-induced giant cell formation at <=100 uM after 4 days; assay type: functional, organism-based; settings: CCRF-CEM; method in brief: as §2
L1210 = assay: Cytostatic activity against mouse L1210 cells at <=500 uM after 2 days by Coulter counting analysis; assay type: ADME, cell-based; settings: l1210, 48 h
Method in brief: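 Murine leukemia L1210 cells were seeded at 50000 cells per well with varying compound concentrations. Viable cell number was counted by Coulter counter after 2 days.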

[8] = Cytostatic activity against human Molt4/C8 cells at <=500 uM after 3 days by Coulter counting analysis; assay type: ADME, cell-based; settings: molt-4, 72 h
Method in brief: (§3)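 Molt4/C8 or CEM lymphocytes were seeded at 75000 cells per well with varying compound concentrations. Viable cells were counted by Coulter counter after 3 days. CC₅₀ is the concentration inhibiting cell proliferation by 50%.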

CCRF-CEM = assay: Cytostatic activity against human CEM cells at <=500 uM after 3 days by Coulter counting analysis; assay type: cell-based; settings: 72 h; method in brief: as §3
Human alphaherpesvirus 1 [9] = assay: Antiviral activity against HSV1 KOS infected in HEL cells assessed as virus-induced cytopathic effect at <=100 uM; assay type: functional, organism-based
Human alphaherpesvirus 1 [10] = assay: Antiviral activity against acyclovir-resistant […] kinase-deficient HSV1 KOS infected in HEL cells assessed as virus-induced cytopathic effect at <=100 uM; assay type: functional, organism-based
Human alphaherpesvirus 2 = assay: Antiviral activity against HSV2 strain G infected in HEL cells assessed as virus-induced cytopathic effect at <=100 uM; assay type: functional, organism-based
Vaccinia virus = assay: Antiviral activity against Vaccinia virus infected in HEL cells assessed as inhibition of virus-induced cytopathic effect at <=100 uM; assay type: functional, organism-based; settings: Orthopoxvirus vaccinia
[11] = system: Vesicular stomatitis virus; assay: Antiviral activity against Vesicular stomatitis virus infected in HEL cells assessed as inhibition of virus-induced cytopathic effect at <=100 uM; assay type: functional, organism-based
[12] = system: Vesicular stomatitis virus; assay: Antiviral activity against Vesicular stomatitis virus infected in human HeLa cells assessed as inhibition of virus-induced cytopathic effect at <=100 uM; assay type: functional, organism-based
Coxsackievirus B4 = assay: Antiviral activity against Coxsackievirus B4 infected in human HeLa cells assessed as inhibition of virus-induced cytopathic effect at <=100 uM; assay type: functional, organism-based; method in brief: as §1
[13] = system: Respiratory syncytial virus; assay: Antiviral activity against Respiratory syncytial virus infected in human HeLa cells assessed as inhibition of virus-induced cytopathic effect at <=100 uM; assay type: functional, organism-based; method in brief: as §1
[14] = system: Moloney murine sarcoma virus; assay: Antiviral activity against Moloney sarcoma virus replication infected in mouse […] cells assessed as virus-induced transformation of cells at <=100 uM measured on day 6 postinfection; assay type: functional, organism-based
Method in brief: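 Murine C3H/3T3 embryo fibroblasts were grown to confluency and infected with Moloney murine sarcoma virus at 75 focus-forming units. Compound concentrations were then added, and virus-induced transformation was examined microscopically at day 6 postinfection.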

Compound	Activity (Human respirovirus 3)	Activity [1]	Activity (Sindbis virus)	Activity (Punta Toro virus)	Activity (Human betaherpesvirus 5 [2])	Activity (Human betaherpesvirus 5 [3])	Activity (Human alphaherpesvirus 3 [4])	Activity (Human alphaherpesvirus 3 [5])	Activity [6]	Activity [7]	Activity (L1210)	Activity [8]	Activity (CCRF-CEM)	Activity (Human alphaherpesvirus 1 [9])	Activity (Human alphaherpesvirus 1 [10])	Activity (Human alphaherpesvirus 2)	Activity (Vaccinia virus)	Activity [11]	Activity [12]	Activity (Coxsackievirus B4)	further results
NC(=O)Cc1ccn([C@H]2C[C@H](O)[C@@H](CO)O2)c(=O)c1F	inactive	inactive	inactive	inactive	inactive	inactive	inactive	inactive	inactive	inactive	Not Active	Not Active	Not Active	inactive	inactive	inactive	inactive	inactive	inactive	inactive	Activity [13]: inactive; Activity [14]: inactive
CC1(O)C=CN([C@@H]2O[C@H](CO)[C@@H](O)[C@H]2O)C(=O)C1(F)F (stereo partly drawn)	inactive	inactive	inactive	inactive	inactive	inactive	inactive	inactive	inactive	inactive	Not Active	Not Active	Not Active	inactive	inactive	inactive	inactive	inactive	inactive	inactive	Activity [13]: inactive; Activity [14]: inactive
O=C1N([C@@H]2O[C@H](CO)[C@@H](O)[C@H]2O)C=CC(O)(c2ccccc2)C1(F)F (stereo partly drawn)	inactive	inactive	inactive	inactive	inactive	inactive	inactive	inactive	inactive	inactive	Not Active	Not Active	Not Active	inactive	inactive	inactive	inactive	inactive	inactive	inactive	Activity [13]: inactive; Activity [14]: inactive
C#CC1(O)C=CN([C@@H]2O[C@H](CO)[C@@H](O)[C@H]2O)C(=O)C1(F)F (stereo partly drawn)	inactive	inactive	inactive	inactive	inactive	inactive	inactive	inactive	inactive	inactive	Not Active	Not Active	Not Active	inactive	inactive	inactive	inactive	inactive	inactive	inactive	Activity [13]: inactive; Activity [14]: inactive
O=c1c(F)c(O)ccn1[C@@H]1O[C@H](CO)[C@@H](O)[C@@H]1O	inactive	inactive	inactive	inactive	inactive	inactive	inactive	inactive	inactive	inactive	Not Active	Not Active	Not Active	inactive	inactive	inactive	inactive	inactive	inactive	inactive	Activity [13]: inactive; Activity [14]: inactive
NC(=O)Cc1ccn([C@@H]2O[C@H](CO)[C@@H](O)[C@@H]2O)c(=O)c1F	inactive	inactive	inactive	inactive	inactive	inactive	inactive	inactive	inactive	inactive	Not Active	Not Active	Not Active	inactive	inactive	inactive	inactive	inactive	inactive	inactive	Activity [13]: inactive; Activity [14]: inactive
O=C1N([C@H]2C[C@H](O)[C@@H](CO)O2)C=CC(O)(c2ccccc2)C1(F)F (stereo partly drawn)	inactive	inactive	inactive	inactive	inactive	inactive	inactive	inactive	inactive	inactive	Not Active	Not Active	Not Active	inactive	inactive	inactive	inactive	inactive	inactive	inactive	Activity [13]: inactive; Activity [14]: inactive
CC1(O)C=CN([C@H]2C[C@H](O)[C@@H](CO)O2)C(=O)C1(F)F (stereo partly drawn)	inactive	inactive	inactive	inactive	inactive	inactive	inactive	inactive	inactive	inactive	Not Active	Not Active	Not Active	inactive	inactive	inactive	inactive	inactive	inactive	inactive	Activity [13]: inactive; Activity [14]: inactive
O=c1c(F)c(O)ccn1[C@H]1C[C@H](O)[C@@H](CO)O1	inactive	inactive	inactive	inactive	inactive	inactive	inactive	inactive	inactive	inactive	Not Active	Not Active	Not Active	inactive	inactive	inactive	inactive	inactive	inactive	inactive	Activity [13]: inactive; Activity [14]: inactive
